Laboratory results reported in paper PMC7127609 (Cancer Letters, 2002).
Where two headings read alike, the source gives them in different places.

Key:
[1] = system: K562 cells; assay: Cell growth assay; format: cell-based, human; settings: for IC50: Homo sapiens, K562, read-out: IC50p (50% inhibition of cell proliferation); for % of inhibition of cell proliferation: 4th day
[2] = system: U937 cells; assay: Cell growth assay; format: cell-based, human; settings: for IC50: Homo sapiens, U-937, read-out: IC50p (50% inhibition of cell proliferation)
Procedure, shortened: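 U937 cells seeded at 5×10^4 cells/ml in RPMI 1640 with 10% FBS and 2 mM glutamine, then grown with graded test compound levels at 37 °C, 5% CO2. Hemocytometer counts on days 3–5, trypan blue viability. IC50p taken from a day-3 inhibition-versus-concentration plot. Efflux arm: MRP inhibitor at 10 μM added with test compound (145 or 13 μM final), counted day 4, two quadruplicate experiments, paired t-test.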

[3] = system: U937 cells; settings: cited from earlier work
[4] = target: leucine aminopeptidase; settings: cited from earlier work

Structure (SMILES) | IC50 [1] | % of inhibition of cell proliferation ([1]; K562, 580 μM bestatin or 26 μM actinonin + verapamil (30 μM)) | IC50 [2] | % of inhibition of cell proliferation ([1]; K562, 580 μM bestatin or 26 μM actinonin + MK-571 (10 μM)) | % of inhibition of cell proliferation ([1]; K562, 580 μM bestatin or 26 μM actinonin + MK-571 (30 μM)) | change of IC50p with time of incubation ([1]; K562, 3rd, 4th and 5th days, Fig. 1) | % of inhibition of cell proliferation ([2]; U937, 145 μM bestatin or 13 μM actinonin + MK-571 (10 μM), 4th day) | IC50 ([3]; read-out: IC50p, ref 3) | IC50 ([3]; read-out: IC50p, ref 6, 12) | IC50 ([3]; read-out: IC50p, ref 11) | Ki [4] | antiproliferative effect on U937 cells ([2]; U937, 10 μM)
CCCCC[C@H](CC(=O)NO)C(=O)N[C@H](C(=O)N1CCC[C@H]1CO)C(C)C [Actinonin] | 19 µM | 78.0±6.6% | 11 µM |  |  |  |  |  |  |  |  | 
CC(C)C[C@H](NC(=O)[C@@H](O)[C@H](N)Cc1ccccc1)C(=O)O [Bestatin] | 466 µM |  | 108 µM | 66.0±3.7% | 73.6±3.4% | increased significantly | 87.4±4.1% | 58 µM | ~150 µM | 8 µM | 0.02 µM | 
COc1ccc(CCN(C)CCCC(C#N)(c2ccc(OC)c(OC)c2)C(C)C)cc1OC (centres unmarked) [Verapamil, verapamil] |  |  |  |  |  |  |  |  |  |  |  | exhibits an antiproliferative effect
